This note sets out measurements from ChEMBL document CHEMBL1212913, “Quinazolin-4-one derivatives: A novel class of noncompetitive NR2C/D subunit-selective N-methyl-D-aspartate receptor antagonists” (J Med Chem, 2010).

Test [1] concerns the target Glutamate NMDA receptor; Grin1/Grin2a (Rattus norvegicus, UniProt P35439+Q00959). The experiment in a line: Antagonist activity at rat recombinant NR1-NR2A receptor expressed in Xenopus oocytes at holding potential of -40mV by two-electrode voltage-clamp electrophysiology. The format is functional, cell-based, Oocyte. The procedure, abridged:
(§1)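 Oocytes expressing rat NR1-1a with NR2A, NR2B, NR2C or NR2D, clamped at −40 mV in Ba2+/HEPES recording solution pH 7.4, 23°C. Current evoked by 100 μM glutamate plus 30 μM glycine. Final DMSO 0.05-0.5%, 5-7 inhibitor concentrations, ≥4 oocytes each. IC50 from Hill fit of normalized mean composite data. […] Some NR2A oocytes given BAPTA-AM or K-BAPTA.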
(In two-electrode clamp one electrode senses voltage and the other passes current.)

The species named for test [2] is Rattus norvegicus. The experiment in a line: Selectivity ratio of IC50 for rat recombinant GLuR1 to IC50 for rat recombinant NR1-NR2D receptor. Put shortly:
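Ratio of fitted IC50 values, either NR2A/NR2D or GluR1/NR2D, from two-electrode voltage-clamp Hill fits in oocytes. Where noted, calculated from IC50 values rounded to the nearest μM.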

Test [3] addresses Glutamate NMDA receptor; Grin1/Grin2b (Rattus norvegicus, UniProt P35439+Q00960). Briefly: Antagonist activity at rat recombinant NR1-NR2B receptor expressed in Xenopus oocytes at holding potential of -40mV by two-electrode voltage-clamp electrophysiology. In kind it is functional, cell-based, Oocyte. The procedure, abridged: as §1
The target of test [4] is Glutamate NMDA receptor; Grin1/Grin2c (Rattus norvegicus, UniProt P35439+Q00961). The experiment in a line: Antagonist activity at rat recombinant NR1-NR2C receptor expressed in Xenopus oocytes at holding potential of -40mV by two-electrode voltage-clamp electrophysiology. In kind it is functional, cell-based, Oocyte. Put shortly:
as §1

Test [5] deals with Ionotropic glutamate receptor NMDA 1/2D (Rattus norvegicus, UniProt P35439+Q62645). The experiment in a line: Antagonist activity at rat recombinant NR1-NR2D receptor expressed in Xenopus oocytes at holding potential of -40mV by two-electrode voltage-clamp electrophysiology. In kind it is functional, cell-based, Oocyte. The procedure, abridged: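 Oocytes expressing rat NR1-1a with NR2A, NR2B, NR2C or NR2D, clamped at −40 mV in Ba2+/HEPES recording solution pH 7.4, 23°C. Current evoked by 100 μM glutamate plus 30 μM glycine. Final DMSO 0.05-0.5%, 5-7 inhibitor concentrations, ≥4 oocytes each. IC50 from Hill fit of normalized mean composite data. Some NR2A oocytes given BAPTA-AM or K-BAPTA.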

Test [6] addresses Glutamate receptor 1 (Rattus norvegicus, UniProt P19490). Briefly: Antagonist activity at rat recombinant GLuR1 expressed in Xenopus oocytes assessed as inhibition of glutamate-induced current by two-electrode voltage-clamp electrophysiology. The format is functional, cell-based, Oocyte. Put shortly:
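Two-electrode voltage clamp at −40 mV on Xenopus oocytes expressing rat GluR1, perfused with 90 NaCl, 1.0 KCl, 0.5 BaCl2, 0.005 EDTA, 10 HEPES (mM), pH 7.4, 23°C; activated by 100 μM glutamate. From 20 mM DMSO stocks, 5-7 concentrations, ≥4 oocytes each. Hill fit to mean composite curves normalized to control, minimum usually fixed at 0. Response >75% at 100 μM reported as >300 μM.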

Glutamate NMDA receptor; Grin1/Grin2b, sequence (Q00960 whole entry, other chains not shown): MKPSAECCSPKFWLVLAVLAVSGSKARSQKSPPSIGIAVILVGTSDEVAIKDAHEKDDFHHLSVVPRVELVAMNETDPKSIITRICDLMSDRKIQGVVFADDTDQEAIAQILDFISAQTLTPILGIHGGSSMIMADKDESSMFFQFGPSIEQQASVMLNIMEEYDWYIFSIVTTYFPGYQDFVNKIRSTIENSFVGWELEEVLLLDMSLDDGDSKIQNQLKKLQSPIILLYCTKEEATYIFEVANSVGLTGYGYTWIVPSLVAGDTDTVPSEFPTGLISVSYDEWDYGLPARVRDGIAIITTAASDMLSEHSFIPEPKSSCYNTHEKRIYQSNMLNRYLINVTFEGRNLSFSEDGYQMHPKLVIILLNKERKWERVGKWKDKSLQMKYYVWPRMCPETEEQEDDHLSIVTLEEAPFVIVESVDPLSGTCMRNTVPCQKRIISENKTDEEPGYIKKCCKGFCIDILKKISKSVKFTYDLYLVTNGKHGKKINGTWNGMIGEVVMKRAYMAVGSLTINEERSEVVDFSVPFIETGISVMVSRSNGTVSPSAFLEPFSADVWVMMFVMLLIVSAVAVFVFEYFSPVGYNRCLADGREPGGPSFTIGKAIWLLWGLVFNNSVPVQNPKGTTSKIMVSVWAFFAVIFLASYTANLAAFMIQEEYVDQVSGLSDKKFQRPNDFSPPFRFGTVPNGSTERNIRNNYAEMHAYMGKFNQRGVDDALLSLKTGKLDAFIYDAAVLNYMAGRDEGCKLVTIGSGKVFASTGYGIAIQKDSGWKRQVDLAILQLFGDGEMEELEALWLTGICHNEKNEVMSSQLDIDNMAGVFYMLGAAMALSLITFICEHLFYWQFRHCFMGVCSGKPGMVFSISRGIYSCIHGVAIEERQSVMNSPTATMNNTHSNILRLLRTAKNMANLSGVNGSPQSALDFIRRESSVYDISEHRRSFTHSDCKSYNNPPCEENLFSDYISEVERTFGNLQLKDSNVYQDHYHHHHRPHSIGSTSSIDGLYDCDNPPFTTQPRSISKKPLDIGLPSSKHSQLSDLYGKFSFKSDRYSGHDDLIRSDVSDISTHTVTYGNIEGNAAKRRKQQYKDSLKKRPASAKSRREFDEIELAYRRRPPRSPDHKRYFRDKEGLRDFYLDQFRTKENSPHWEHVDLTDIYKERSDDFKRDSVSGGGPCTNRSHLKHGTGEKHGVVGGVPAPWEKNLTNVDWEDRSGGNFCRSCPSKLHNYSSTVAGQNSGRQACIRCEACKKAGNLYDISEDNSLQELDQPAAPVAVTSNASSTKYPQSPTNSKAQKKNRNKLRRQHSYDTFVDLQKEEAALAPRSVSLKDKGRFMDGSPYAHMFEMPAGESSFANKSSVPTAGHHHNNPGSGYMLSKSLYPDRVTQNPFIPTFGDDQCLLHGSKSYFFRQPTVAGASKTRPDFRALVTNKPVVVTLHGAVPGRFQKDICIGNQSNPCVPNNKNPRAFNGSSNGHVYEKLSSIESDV
Ionotropic glutamate receptor NMDA 1/2D, sequence (Q62645 whole entry, other chains not shown): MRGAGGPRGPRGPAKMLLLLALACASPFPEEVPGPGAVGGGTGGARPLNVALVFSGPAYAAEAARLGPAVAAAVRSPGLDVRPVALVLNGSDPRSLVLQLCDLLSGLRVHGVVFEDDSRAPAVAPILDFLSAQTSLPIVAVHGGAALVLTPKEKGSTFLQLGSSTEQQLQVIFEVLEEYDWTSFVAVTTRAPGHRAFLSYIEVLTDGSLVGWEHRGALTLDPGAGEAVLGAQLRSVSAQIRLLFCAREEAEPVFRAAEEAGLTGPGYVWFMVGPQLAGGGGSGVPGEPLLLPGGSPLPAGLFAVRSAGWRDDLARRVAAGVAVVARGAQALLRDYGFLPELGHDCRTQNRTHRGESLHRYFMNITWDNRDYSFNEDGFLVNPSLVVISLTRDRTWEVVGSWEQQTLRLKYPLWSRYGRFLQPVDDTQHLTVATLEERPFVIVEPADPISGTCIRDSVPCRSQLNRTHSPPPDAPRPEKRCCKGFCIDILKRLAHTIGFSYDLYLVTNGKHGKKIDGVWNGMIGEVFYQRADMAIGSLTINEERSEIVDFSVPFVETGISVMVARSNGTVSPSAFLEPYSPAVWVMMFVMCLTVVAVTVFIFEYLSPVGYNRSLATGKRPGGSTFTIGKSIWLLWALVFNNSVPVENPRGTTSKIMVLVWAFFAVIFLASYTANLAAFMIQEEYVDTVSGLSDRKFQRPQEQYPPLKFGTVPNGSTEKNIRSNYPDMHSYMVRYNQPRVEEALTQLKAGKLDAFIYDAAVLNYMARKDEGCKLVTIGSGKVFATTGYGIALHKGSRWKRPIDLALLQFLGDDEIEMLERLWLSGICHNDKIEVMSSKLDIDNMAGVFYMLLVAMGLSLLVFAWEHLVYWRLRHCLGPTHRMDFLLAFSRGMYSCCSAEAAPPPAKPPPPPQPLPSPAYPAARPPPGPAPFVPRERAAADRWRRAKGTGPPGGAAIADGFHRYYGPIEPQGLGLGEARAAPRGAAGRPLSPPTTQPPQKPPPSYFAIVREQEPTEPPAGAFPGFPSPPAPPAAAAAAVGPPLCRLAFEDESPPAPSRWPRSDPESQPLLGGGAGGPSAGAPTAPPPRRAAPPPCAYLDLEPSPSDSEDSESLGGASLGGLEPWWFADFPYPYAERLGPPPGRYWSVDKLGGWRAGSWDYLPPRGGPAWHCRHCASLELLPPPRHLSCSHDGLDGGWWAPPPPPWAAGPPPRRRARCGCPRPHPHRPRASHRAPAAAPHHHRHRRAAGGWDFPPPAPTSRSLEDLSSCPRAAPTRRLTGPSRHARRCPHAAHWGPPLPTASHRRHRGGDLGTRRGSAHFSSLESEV
Glutamate NMDA receptor; Grin1/Grin2c, sequence (Q00961 whole entry, other chains not shown): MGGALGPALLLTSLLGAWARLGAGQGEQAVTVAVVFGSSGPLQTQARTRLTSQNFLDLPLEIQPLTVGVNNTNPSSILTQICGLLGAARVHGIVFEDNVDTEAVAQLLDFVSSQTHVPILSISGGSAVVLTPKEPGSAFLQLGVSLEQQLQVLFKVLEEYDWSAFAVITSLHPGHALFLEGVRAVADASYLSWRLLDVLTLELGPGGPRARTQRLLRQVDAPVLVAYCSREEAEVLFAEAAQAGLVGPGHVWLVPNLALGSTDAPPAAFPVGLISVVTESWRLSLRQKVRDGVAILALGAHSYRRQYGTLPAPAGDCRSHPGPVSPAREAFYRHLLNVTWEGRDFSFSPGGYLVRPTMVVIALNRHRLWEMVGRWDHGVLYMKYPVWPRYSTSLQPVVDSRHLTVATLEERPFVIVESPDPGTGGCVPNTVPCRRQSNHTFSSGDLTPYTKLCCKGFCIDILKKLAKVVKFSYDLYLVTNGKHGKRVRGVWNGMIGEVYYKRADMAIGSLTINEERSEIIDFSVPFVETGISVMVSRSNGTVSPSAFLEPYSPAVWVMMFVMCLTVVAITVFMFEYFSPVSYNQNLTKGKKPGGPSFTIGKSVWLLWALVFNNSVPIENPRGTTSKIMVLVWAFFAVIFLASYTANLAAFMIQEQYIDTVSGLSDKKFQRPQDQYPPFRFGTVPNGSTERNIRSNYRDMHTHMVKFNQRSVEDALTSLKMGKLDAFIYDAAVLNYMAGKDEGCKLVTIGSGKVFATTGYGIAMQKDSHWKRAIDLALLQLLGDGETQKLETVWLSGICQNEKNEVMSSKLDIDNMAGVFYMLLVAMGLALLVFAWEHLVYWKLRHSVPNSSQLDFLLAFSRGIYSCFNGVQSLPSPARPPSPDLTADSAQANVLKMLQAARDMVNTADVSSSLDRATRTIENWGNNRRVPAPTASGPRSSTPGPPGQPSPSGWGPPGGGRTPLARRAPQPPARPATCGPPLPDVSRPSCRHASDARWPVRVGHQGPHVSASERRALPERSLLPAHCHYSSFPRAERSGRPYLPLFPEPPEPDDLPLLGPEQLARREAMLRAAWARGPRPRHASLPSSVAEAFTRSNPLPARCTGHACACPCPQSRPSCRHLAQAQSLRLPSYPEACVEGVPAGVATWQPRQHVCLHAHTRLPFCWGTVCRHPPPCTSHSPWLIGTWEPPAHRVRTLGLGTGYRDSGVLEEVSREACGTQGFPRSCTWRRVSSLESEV
Glutamate receptor 1, sequence (P19490 whole entry, the tested form may be a part): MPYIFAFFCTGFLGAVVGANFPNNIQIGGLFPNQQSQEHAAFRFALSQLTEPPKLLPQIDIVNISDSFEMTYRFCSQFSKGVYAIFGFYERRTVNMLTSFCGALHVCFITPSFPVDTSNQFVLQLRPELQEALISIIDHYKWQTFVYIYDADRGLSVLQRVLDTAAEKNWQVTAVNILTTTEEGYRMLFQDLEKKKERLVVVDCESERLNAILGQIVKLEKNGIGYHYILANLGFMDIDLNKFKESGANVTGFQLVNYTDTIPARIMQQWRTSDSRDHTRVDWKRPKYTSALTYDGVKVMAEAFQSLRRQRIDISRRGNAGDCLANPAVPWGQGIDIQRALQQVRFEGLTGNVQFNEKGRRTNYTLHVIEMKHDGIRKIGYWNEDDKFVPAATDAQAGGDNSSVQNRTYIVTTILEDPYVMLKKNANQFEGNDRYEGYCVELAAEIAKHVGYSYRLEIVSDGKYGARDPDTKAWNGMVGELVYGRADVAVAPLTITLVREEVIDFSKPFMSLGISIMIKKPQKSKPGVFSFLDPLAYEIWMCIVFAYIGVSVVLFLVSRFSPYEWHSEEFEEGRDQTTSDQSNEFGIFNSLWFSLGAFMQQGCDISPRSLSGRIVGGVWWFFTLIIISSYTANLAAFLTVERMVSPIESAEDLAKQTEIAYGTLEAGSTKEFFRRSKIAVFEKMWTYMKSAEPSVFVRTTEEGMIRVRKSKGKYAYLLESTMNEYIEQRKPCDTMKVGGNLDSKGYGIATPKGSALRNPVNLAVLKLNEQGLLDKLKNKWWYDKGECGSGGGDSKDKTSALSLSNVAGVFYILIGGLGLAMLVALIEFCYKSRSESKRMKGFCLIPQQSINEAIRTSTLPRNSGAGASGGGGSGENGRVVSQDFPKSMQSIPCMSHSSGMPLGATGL

What is called IC50 is the point on the concentration scale where inhibition reaches its midpoint. In the case of `Cc1nc2ccc(I)cc2c(=O)n1-c1ccc(C(=O)O)cc1`, the IC50 in test [1] (read-out: IC50), in test [3] (read-out: IC50), in test [4], in test [5] and in test [6] was above 300 µM throughout. The Ratio IC50 in test [2] was determined as 1.

Turning to `O=C(O)COc1ccc(/C=C/c2nc3ccccc3c(=O)n2-c2ccc(C(=O)O)cc2)cc1`, the IC50 in test [1] (read-out: IC50), in test [3] (read-out: IC50), in test [4], in test [5] and in test [6] was above 300 µM each time. Also, the Ratio IC50 in test [2] was determined as 1.

Consider `O=c1c2cc(I)ccc2nc(/C=C/c2cccnc2)n1-c1cccc([N+](=O)[O-])c1`, for which the IC50 in test [1] (read-out: IC50), in test [3] (read-out: IC50), in test [4], in test [5] and in test [6] was above 300 µM throughout. In addition, in test [2], the Ratio IC50 is 1.

On to `O=C(O)c1ccc(-n2c(/C=C/c3cccc([N+](=O)[O-])c3)nc3ccc([N+](=O)[O-])cc3c2=O)cc1`, for which the IC50 result in test [1] (oocyte) was “Not Active”; in test [3] (oocyte), “Not Active”; in test [4] it was 204 µM; in test [5], 90 µM; in test [6] it was above 300 µM.

Consider `O=C(O)c1ccc(/C=C/c2nc3ccccc3c(=O)n2-c2ccc(C(=O)O)cc2)cc1`, for which the IC50 in test [1] (read-out: IC50), in test [3] (read-out: IC50), in test [4], in test [5] and in test [6] was above 300 µM in each case. The Ratio IC50 in test [2] was 1.

With `O=C(O)c1ccc(-n2c(/C=C/c3ccccc3C(F)(F)F)nc3ccccc3c2=O)cc1`, the IC50 in test [3] (read-out: IC50) was above 300 µM; in test [5] it was 28 µM; in test [6], above 300 µM.

For the molecule `Cc1ccc2nc(CCc3ccccc3)n(-c3ccc(C(=O)O)cc3)c(=O)c2c1`, the IC50 in test [1] (read-out: IC50) is above 300 µM; in test [3] (read-out: IC50), 78 µM; in test [4], 184 µM; in test [5], 282 µM; in test [6] it was above 300 µM.

Consider `COc1ccc(-n2c(/C=C/c3cccnc3)nc3ccc(I)cc3c2=O)cc1`, for which the IC50 in test [1] (read-out: IC50), in test [3] (read-out: IC50), in test [4], in test [5] and in test [6] was above 300 µM in each case. Besides, the Ratio IC50 in test [2] came out at 1.

With `O=C(O)c1ccc(-n2c(/C=C/c3cccc([N+](=O)[O-])c3)nc3cccc(Cl)c3c2=O)cc1`, the IC50 was above 300 µM in test [1] (read-out: IC50); 110 µM in test [3] (read-out: IC50); 22 µM in test [4]; 14 µM in test [5]; above 300 µM in test [6].

For the molecule `O=C(O)c1ccc(-n2c(/C=C/c3ccc4c(c3)OCCO4)nc3ccccc3c2=O)cc1`, the IC50 in test [1] (read-out: IC50) is above 300 µM; in test [3] (read-out: IC50), 262 µM; in test [4], 26 µM; in test [5] it was 16 µM; in test [6], above 300 µM.

Turning to `O=C(O)c1cccc(-n2c(/C=C/c3ccc([N+](=O)[O-])cc3)nc3ccc(I)cc3c2=O)c1`, the IC50 in test [1] (read-out: IC50) is above 300 µM; in test [3] (read-out: IC50), 279 µM; in test [4], 9 µM; in test [5], 8 µM; in test [6], above 300 µM.

In the case of `O=C(O)c1ccc(-n2c(/C=C/c3ccc([N+](=O)[O-])cc3)nc3c(Cl)cc(Cl)cc3c2=O)cc1`, the IC50 in test [1] (read-out: IC50) was above 300 µM; in test [3] (read-out: IC50), above 300 µM; in test [4], 9 µM; in test [5], 6 µM; in test [6] it was above 300 µM.

With `COc1ccc2nc(/C=C/c3cccc(C(=O)O)c3)n(-c3ccc(C(=O)O)cc3)c(=O)c2c1`, the IC50 in test [1] (read-out: IC50) was above 300 µM; in test [3] (read-out: IC50) it was above 300 µM; in test [4], above 300 µM; in test [5] it was 131 µM; in test [6], above 300 µM.

As for `C=CCOc1ccc(/C=C/c2nc3ccccc3c(=O)n2-c2ccc(C(=O)O)cc2)cc1`, the IC50 is above 300 µM in test [1] (read-out: IC50); 144 µM in test [3] (read-out: IC50); 111 µM in test [4]; 30 µM in test [5]; above 300 µM in test [6].
